Results from different studies.
Compare with care: the assays were run in different laboratories.
Target: Mitogen-activated protein kinase 9 (MAPK9, Homo sapiens, UniProt P45984)

Compound	read-out	technique	concentration	remaining binding [%]
COc1ccc2cc(OCC3(C(=O)O)CN(C(=O)c4ccc(F)cc4)C3)ccc2c1	cell-free assay	competition with immobilised ligand	1 µM	100
CNC(=O)[C@@H]1CC[C@@H](n2c(-c3ccc4cnccc4c3)nc3ccc(C(=O)NCc4cccc(C(N)=O)c4)cc32)C1	binding	competition with immobilised ligand	1 µM	67
CN(C(=O)c1ccccc1)c1cc(N(C)c2ccc3c(c2)CCc2ccc(C(=O)NCCN4CCOCC4)cc2C3=O)ccc1F	cell-free assay	competition with immobilised ligand	1 µM	100
C[C@H]1CCN(c2nccc(-c3cnn4ncccc34)n2)C1	binding	–	1 µM	60
Nc1ncc2c(n1)-c1c([nH]c3ccc(C#CC4CC4)cc13)CCCC2	binding	competition with immobilised ligand	1 µM	81
FC(F)(F)Oc1cccc(-c2cnc3ccc(-c4ccncc4)nn23)c1	cell-free assay	competition with immobilised ligand	5 µM	76
O=C(c1ccc(Nc2ncc(Cl)c(-c3cc4ccccc4s3)n2)cc1)N1CCC(N2CCCC2)CC1	binding	competition with immobilised ligand	1 µM	9.8
CNCc1ccccc1-c1csc([C@H](C)Nc2nc(C)nc3cc(OC)c(OC)cc23)c1	cell-free assay	competition with immobilised ligand	1 µM	71
COc1ccnn2ncc(-c3ccnc(N(C)C)n3)c12	binding	–	1 µM	100
C[C@@H]1CN(c2ccc3ncc(-c4ccc5[nH]nc(C6CC6)c5c4)n3n2)C[C@H](C)O1	binding	competition with immobilised ligand	0.5 µM	50
N[C@H]1CCN(c2nccc(-c3cnn4ncccc34)n2)C1	binding	–	1 µM	100
CCOCCn1cc(C(=O)Nc2ccc(-n3nc(-c4cccnc4)cc3C(F)(F)F)cn2)ccc1=O	cell-free assay	competition with immobilised ligand	1 µM	97
CN(CCCC(F)(F)F)c1nccc(-c2cnn3ncccc23)n1	binding	–	1 µM	90
O=C(NCCCN1CCOCC1)c1ccc(Nc2ncc(Cl)c(-c3ccc(Cl)s3)n2)cc1	binding	competition with immobilised ligand	1 µM	11
CNC(=O)Nc1ccc2c(c1)[C@@]1(CC2)OC(=O)N(CC(=O)N(Cc2ccc(F)cc2)[C@@H](C)C(F)(F)F)C1=O	cell-free assay	competition with immobilised ligand	1 µM	69
c1cnn2ncc(-c3ccnc(N4CCC45COC5)n3)c2c1	binding	–	1 µM	44
O=C(NCCCN1CCOCC1)c1ccc(Nc2nccc(-c3cc4ccccc4s3)n2)cc1	binding	competition with immobilised ligand	1 µM	33
O=C(Nc1c[nH]nc1C(=O)NC1CCNCC1)c1cc(F)cc(F)c1	binding	competition with immobilised ligand	1 µM	100
CCC(=O)N[C@@H]1CC[C@H](C(=O)N(C)c2ccc(-c3nc4ccccc4o3)cc2)C1	cell-free assay	competition with immobilised ligand	1 µM	98
CN(C)c1nccc(-c2cnn3ncccc23)n1	binding	–	1 µM	55
COC(=O)Nc1nc2ccc(C(=O)c3ccccc3)cc2[nH]1	cell-free assay	competition with immobilised ligand	10 µM	9.6
CCC(=N\O)/C(C)=C/c1ccc(F)cc1	cell-free assay	competition with immobilised ligand	1 µM	92
N#Cc1ccccc1CSc1nnc2c(n1)[nH]c1ccccc12	binding	competition with immobilised ligand	10 µM	90
